Apaf-1 act – activates human Apaf-1 apoptosome. O14727. 0.31% of 330,000 active. AID 489031. Apaf-1 apoptosome caspase-3 activation, DEVD-Rh110 fluorescence; hits give low values. activity change, negative = activation, % at 20 µM;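 active means activity change at or below -40% at 20 µM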
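Schedule: 30 min preincubation, 50 min reaction, room temperature / System: biochemical Apaf-1 apoptosome reconstitution / Medium: 20 mM HEPES pH 7.5 with CHAPS, BSA / Evaluation: Caspase-3 cleavage activity downstream of Apaf-1 activation / Detection: Caspase-3-released Rh110 fluorescence, 540 nm emission, 480 nm excitation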
Rh110 interf act – Rh110 signal interference in Apaf-1 activator counter-screen; shares compounds with Apaf-1 act; Rh110 fluorescence interference, quenched caspase reaction, Ex480/Em540; fluorescence interference (activity change), % at 20 µM, hits read low; 980 tested, under 10 active;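 active means mean activity change at or below -40% when tested at 20 µM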
Apaf-1 act conf2 – confirmation of human Apaf-1 activators | shares compounds with Apaf-1 act | reconstituted apoptosome caspase-3 activity, DEVD-Rh110 fluorescence; hits give low values | activity change, negative = activation, % at 20 µM | 5% of 980 active | AID 504617;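 active means mean activity change at or below -40%, meaning activation of 40% or more, at 20 µM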
* marks the source's active call; other numbers are inactive results. Not all results are given here.

SMILES | Apaf-1 act | others
ClC1C(Cl)C(Cl)C(Cl)C(Cl)C1Cl (stereo unspecified) | -2
O=[N+]([O-])c1ccc(NCc2ccc(Cl)cc2)c2ccncc12 | 79
CCCCCCn1c(N)c(C(=O)NCCN2CCOCC2)c2nc3ccccc3nc21 | 52
CCC(C)NC(=O)c1c(N)n(CCCOC)c2nc3ccccc3nc12 (stereo unspecified) | 91
NC(N)=N/N=C/c1ccc(N(c2ccccc2)c2ccccc2)cc1 | 61
c1ccc2c(c1)CSc1ccccc1C2C1=NCCN1 (stereo unspecified) | -228* | Rh110 interf act=12;Apaf-1 act conf2=12
Cn1ncnc2c(=O)n(C)c(=O)nc1-2 | 99
CCC(C)NC(=O)c1c(N)n(CC2CCCO2)c2nc3ccccc3nc12 (stereo unspecified) | 94
Nc1c(C(=O)NCCN2CCOCC2)c2nc3ccccc3nc2n1Cc1ccccc1 | 82
COCCCn1c(N)c(C(=O)Nc2sc3c(c2C(=O)OC)CCCC3)c2nc3ccccc3nc21 | 90
CCCNC1=C(C)C(=O)C2=C(C1=O)C(COC(N)=O)[C@]1(OC)C3NC3CN21 (stereo partly specified) | 57
Nc1c(C(=O)NCCCc2ccccc2)c2nc3ccccc3nc2n1Cc1cccs1 | 84
Nc1c(C(=O)OCc2ccccc2)c2nc3ccccc3nc2n1Cc1cccs1 | 86
CCCCn1c(N)c(C(=O)NCc2cccs2)c2nc3ccccc3nc21 | 85
c1cncc(C2Nc3cccc4cccc(c34)N2)c1 | 42
CCC(C)NC(=O)c1c(N)n(Cc2ccc3c(c2)OCO3)c2nc3ccccc3nc12 (stereo unspecified) | 96
O=[N+]([O-])c1ccccc1-c1cc(-c2ccccc2)cc(-c2ccccc2)[n+]1Cc1ccccc1Cl | 53
COc1cc(C(c2c(C)[nH]n(-c3ccccc3)c2=O)c2c(C)[nH]n(-c3ccccc3)c2=O)cc(OC)c1OC | 92
Cc1c(C(=O)Nc2ccccc2)cc(-c2ccccc2)n1CCCN1CCOCC1 | -201* | Rh110 interf act=-2;Apaf-1 act conf2=10
CCCOC(=O)c1ccc(-[n+]2c(-c3ccccc3)cc(-c3ccccc3)cc2-c2ccccc2)cc1 | 47
O=c1[nH]c2ccccc2n1C1CCN(CCCC(c2ccc(F)cc2)c2ccc(F)cc2)CC1 | 56
C=CCn1c(O)c(C(C)=Nc2ccc(C(=O)O)cc2)c(=O)[nH]c1=O | -77* | Rh110 interf act=-2;Apaf-1 act conf2=12
C=CCN1C(=O)NC(=O)C(Cc2ccc(OC)c(OC)c2)C1=O (stereo unspecified) | -549* | Rh110 interf act=6;Apaf-1 act conf2=15
